This is an account of results in ChEMBL document CHEMBL3992497, “Synthesis, structure-activity relationships and biological evaluation of 7-phenyl-pyrroloquinolinone 3-amide derivatives as potent antimitotic agents” (Eur J Med Chem, 2017).

Each structure is given as a SMILES string. Active and inactive are the calls of the source. No cut-off for these calls is given here.

The subject of assay [1] is MV4-11. Kind of assay: Antiproliferative activity against human MV4-11 cells after 72 hrs by MTT assay. As to conditions: MV4-11, 72 h. The class given is functional. The procedure, abridged: (§1)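 Compounds from 10 mM DMSO stocks. Cells seeded at 8 × 10^3 per well and held 18 h at 37 °C in humidified 5% CO2. Medium was then replaced with fresh medium holding graded compound concentrations, in triplicate, for 72 h at 37 °C. Viability was read by MTT. GI50 is the concentration giving 50% inhibition of proliferation. Mean ± SE of ≥3 independent dose-response experiments.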

The test system of assay [2] is HT-29. The assay can be described thus: Antiproliferative activity against human HT-29 cells after 72 hrs by MTT assay. The class given is functional. As to conditions: HT-29, 72 h. The procedure, abridged:
as §1

Assay [3] has as its system SEM cells. The assay can be described thus: Antiproliferative activity against human SEM cells after 72 hrs by MTT assay. The format is functional. The procedure, abridged: as §1
In assay [4] the test system is A549. Kind of assay: Antiproliferative activity against human A549 cells after 72 hrs by MTT assay. The class given is functional. As to conditions: A549, 72 h. The method, boiled down: as §1
The test system of assay [5] is CCRF-CEM. Kind of assay: Antiproliferative activity against human CCRF-CEM cells after 72 hrs by MTT assay. The format is functional. The procedure, abridged: as §1
Assay [6] can be described thus: Inhibition of bovine brain tubulin assembly preincubated for 20 mins followed by GTP addition by turbidometric method. More on the design: species or system Bos taurus. The method, boiled down:
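Varying compound concentrations pre-incubated with 10 μM bovine brain tubulin in glutamate buffer at 30 °C, then chilled to 0 °C. GTP added to 0.4 mM final, mixture warmed to 30 °C, turbidity followed at 350 nm.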

The subject of assay [7] is HL-60. Kind of assay: Antiproliferative activity against human HL60 cells after 72 hrs by MTT assay. The format is functional. As to conditions: HL-60, 72 h. The procedure, abridged: as §1
Assay [8] deals with MCF7. Kind of assay: Antiproliferative activity against human MCF7 cells after 72 hrs by MTT assay. The class given is functional. As to conditions: MCF7, 72 h. The method, boiled down:
as §1

The subject of assay [9] is RS4-11. The assay can be described thus: Antiproliferative activity against human RS4:11 cells after 72 hrs by MTT assay. The class given is functional. As to conditions: RS4-11, 72 h. The method, boiled down: as §1
The species entered for assay [10] is Bos taurus. Kind of assay: Inhibition of [3H]colchicine binding to bovine brain tubulin at 5 uM relative to control. The procedure, abridged: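 Reaction mixtures held 1 μM tubulin, 5 μM [3H]colchicine and 5 μM test compound. Inhibition of bound radiolabel measured relative to control.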
Assay [11] relates to Jurkat. Kind of assay: Antiproliferative activity against human Jurkat cells after 72 hrs by MTT assay. The class given is functional. The procedure, abridged: as §1
Assay [12] relates to THP-1. The assay can be described thus: Antiproliferative activity against human THP1 cells after 72 hrs by MTT assay. As to conditions: THP-1, 72 h. The format is functional. The method, boiled down:
as §1

Assay [13] deals with HeLa. The assay can be described thus: Antiproliferative activity against human HeLa cells after 72 hrs by MTT assay. The format is functional. The procedure, abridged:
as §1

Assay [14] deals with HeLa. The assay can be described thus: Induction of ROS generation in human HeLa cells at 10 to 100 nM after 24 to 48 hrs by H2-DCFDA staining based flow cytometry. The format is functional, cell-based. The method, boiled down:
(§2)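 Cells exposed for 24 or 48 h at the indicated concentrations, then loaded with H2-DCFDA. ROS read as oxidised DCF fluorescence by flow cytometry. Mean ± SEM of three independent experiments.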

The subject of assay [15] is PBL. Kind of assay: Antiproliferative activity against phytohematoaglutinin-stimulated human PBL after 72 hrs by MTT assay. The class given is cell-based. The procedure, abridged: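 Donor PBL isolated on a Lymphoprep gradient and rested overnight in RPMI-1640 with 10% FBS. Non-adherent cells resuspended at 5 × 10^5 cells/mL in growth medium with 2.5 μg/mL PHA. Graded compound concentrations added; viability by MTT at 72 h. Mean ± SEM of three separate experiments.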

Assay [16] has as its system HeLa. Kind of assay: Cell cycle arrest in human HeLa cells assessed as accumulation at G2/M phase at 50 to 100 nM after 24 hrs by propidium iodide staining based flow cytometry. The class given is functional. The method, boiled down:
(§3)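 5 × 10^5 cells exposed to varying compound concentrations for 24 h. Cells collected, fixed in ice-cold 70% ethanol, and lysed in buffer with RNase A and 0.1% Triton X-100. PI-stained, then analysed by flow cytometry for phase distribution from DNA histograms. Mean of two independent experiments.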

Assay [17] relates to Jurkat. Kind of assay: Cell cycle arrest in human Jurkat cells assessed as accumulation at G2/M phase at 50 to 100 nM after 24 hrs by propidium iodide staining based flow cytometry. The class given is functional. The method, boiled down: as §3
Assay [18] relates to PBL. Kind of assay: Antiproliferative activity against human PBL after 72 hrs by MTT assay. The format is cell-based. The method, boiled down: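 PBL from healthy donors separated on a Lymphoprep gradient, washed, and held overnight at 1.0 × 10^6 cells/mL in RPMI-1640 with 10% FBS. Non-adherent resting cells resuspended at 5 × 10^5 cells/mL without PHA. Graded compound concentrations for 72 h, then MTT. Mean ± SEM of three separate experiments.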

For assay [19], the system named is Jurkat. The assay can be described thus: Induction of ROS generation in human Jurkat cells at 10 to 100 nM after 24 to 48 hrs by H2-DCFDA staining based flow cytometry. The class given is functional, cell-based. The method, boiled down: as §2

Regarding `O=c1cc(-c2ccccc2)[nH]c2ccc3c(ccn3S(=O)(=O)c3ccc(C(F)(F)F)cc3)c12`, the GI50 was found to be 86 nM in assay [1]; 23 nM in [2]; 33 nM in [3]; 63 nM in assay [4]; 32 nM in assay [5]; 39 nM in assay [7]. Besides, the GI50 was determined as 5 nM in [8]; 147 nM in [9]; 81 nM in [11]; 42 nM in assay [12]; 22 nM in [13]. The molecule further gave an IC50 in assay [6] of 2400 nM. For the same molecule, the inhibition in assay [10] was 29%.
Take `O=c1cc(-c2ccccc2)[nH]c2ccc3c(c12)CCN3S(=O)(=O)c1ccc(C(F)(F)F)cc1`: the GI50 stood at 356 nM in [1]; 255 nM in assay [2]; 336 nM in [3]; 541 nM in assay [4]; 435 nM in [5]; 1620 nM in assay [7]. In addition, the 50% growth inhibitory concentration (GI50) was 475 nM in [8]; 211 nM in assay [9]; 256 nM in assay [11]; 846 nM in assay [12]; 373 nM in assay [13].
As for `CS(=O)(=O)n1ccc2c3c(=O)cc(-c4ccccc4)[nH]c3ccc21`, the GI50 in [1] came out at 49 nM; in assay [2], 7 nM; in assay [3] it was 23 nM; in assay [4] it was 3 nM; in [5] it was 42 nM; in [7] it was 215 nM. For the same molecule, the GI50 turned out to be 152 nM in assay [8]; 18 nM in [9]; 34 nM in assay [11]; 92 nM in assay [12]; 36 nM in assay [13]. Also, the outcome in [14], in [16], in assay [17] and in [19] was Active. Besides, the IC50 in [15] is greater than 100000 nM; in assay [6], 1200 nM; in assay [18] it was greater than 100000 nM. This molecule gave an inhibition in assay [10] of 42%.
For `CS(=O)(=O)N1CCc2c1ccc1[nH]c(-c3ccccc3)cc(=O)c21`, the GI50 was found to be 352 nM in [1]; 623 nM in [2]; 271 nM in assay [3]; 451 nM in assay [4]; 235 nM in assay [5]; 291 nM in [7]. The GI50 in [8] came to 521 nM; in assay [9], 35 nM; in assay [11], 372 nM; in [12] it was 71 nM; in assay [13], 563 nM.
Consider `O=C(C1CC1)n1ccc2c3c(=O)cc(-c4ccccc4)[nH]c3ccc21`, for which the GI50 was found to be 19 nM in assay [1]; 1 nM in assay [2]; 0.4 nM in [3]; 9 nM in assay [4]; 17 nM in [5]; 2 nM in [7]. The GI50 in [8] came out at 5 nM; in assay [9], 0.1 nM; in assay [11], 0.3 nM; in assay [12], 74 nM; in assay [13] it was 1.6 nM.
For the molecule `O=C(NC1CC1)n1ccc2c3c(=O)cc(-c4ccccc4)[nH]c3ccc21`, the GI50 amounted to 85 nM in assay [1]; 255 nM in [2]; 11 nM in assay [3]; 171 nM in assay [4]; 92 nM in assay [5]; 155 nM in [7]. Also, the GI50 worked out at 96 nM in [8]; 27 nM in [9]; 145 nM in assay [11]; 66 nM in assay [12]; 212 nM in [13]. Moreover, half-maximal inhibition in [6] (IC50) was put at 2200 nM. Further, the inhibition in assay [10] amounted to 18%.
For `O=C(c1ccccc1)N1CCc2c1ccc1[nH]c(-c3ccccc3)cc(=O)c21`, the GI50 amounted to 1540 nM in assay [1]; 1590 nM in assay [2]; 918 nM in assay [3]; 918 nM in [4]; 1040 nM in [5]; 2640 nM in [7]. Further, the GI50 in [8] was 1110 nM; in assay [9], 256 nM; in assay [11], 1340 nM; in [12], 2170 nM; in assay [13], 331 nM.
In the case of `Cc1ccc(S(=O)(=O)n2ccc3c4c(=O)cc(-c5ccccc5)[nH]c4ccc32)cc1`, the GI50 in [1] is 65 nM; in assay [2], 5 nM; in [3] it was 33 nM; in [4], 52 nM; in assay [5], 32 nM; in [7] it was 335 nM. The GI50 in assay [8] turned out to be 195 nM; in [9], 48 nM; in assay [11] it was 55 nM; in assay [12] it was 222 nM; in assay [13], 26 nM. Further, the IC50 in assay [6] was found to be 1100 nM. In assay [10], this molecule showed an inhibition of 37%.
With `CS(=O)(=O)N1CCc2cc3[nH]c(-c4ccccc4)cc(=O)c3cc21`, the GI50 in [1], in assay [2], in [3], in assay [4], in assay [5] and in assay [7] was greater than 10000 nM in each case. For the same molecule, the GI50 was greater than 10000 nM in [8]; greater than 10000 nM in [9]; greater than 10000 nM in assay [11]; greater than 10000 nM in [12]; 7640 nM in assay [13].
With `O=C(c1ccccc1)N1CCc2cc3[nH]c(-c4ccccc4)cc(=O)c3cc21`, the GI50 in assay [1] was found to be 1980 nM; in [2], 5440 nM; in assay [3], 1660 nM; in assay [4], 3560 nM; in [5], 818 nM; in assay [7] it was 3740 nM. In addition, the GI50 in [8] is 6320 nM; in assay [9], 132 nM; in assay [11], 2320 nM; in assay [12], 2320 nM; in assay [13] it was 1450 nM.
